Measurements collected from several papers.
Each line is one published result; the experiments were not run side by side.
Oprm1: Mu-type opioid receptor (Oprm1, Mus musculus, UniProt P42866)
CNR1: Cannabinoid receptor 1 (CNR1, Homo sapiens, UniProt P21554)

CC(C)[C@H](CN1CCc2ccccc2C1)NC(=O)c1cccc(-c2cccc(O)c2)c1
Ki (Oprm1; ligand displacement, radioligand): 3100 nM

CC(C)(NC(=O)c1nn(CCCCC#N)c2ccccc12)c1cccc(C(N)=O)c1
Ki (CNR1; ligand displacement, radioligand; cell membranes): 460 nM

CC[C@H](C)[C@@H](C(=O)N1CCC[C@H]1c1nccs1)N(C)C(=O)[C@H](CC(C)C)N(C)C(=O)[C@H](Cc1ccc(OC)cc1)N(C)C(=O)/C=C(\C)OC
IC50 (CNR1; ligand displacement, radioligand): 16600 nM

CCCCCn1nc(C(=O)NC(C)(C)c2cccc(C(N)=O)c2)c2ccccc21
Ki (CNR1; ligand displacement, radioligand; cell membranes): 250 nM

COc1cc2c3c(c1OC)-c1c(OC)ccc(Br)c1CC3N(C)CC2 (centres unmarked)
Ki (5-hydroxytryptamine receptor 2A (HTR2A, Homo sapiens, UniProt P28223); cell-free assay, radioligand): 373 nM

Cc1c(CC(=O)N[C@@H](CN2CCc3ccccc3C2)C(C)C)cccc1[N+](=O)[O-]
Ki (Oprm1; ligand displacement, radioligand): 150 nM

COc1cc2c(cc1OC)CN(CCc1ccc(NC(=O)c3cccc4c(=O)c5cccc(OC)c5[nH]c34)cc1)CC2
Ki (Kappa-type opioid receptor (OPRK1, Homo sapiens, UniProt P41145); cell-free assay): > 10000 nM

CC(C)(C#N)CCCn1nc(C(=O)NC(C)(C)c2cccc(C(N)=O)c2)c2ccccc21
Ki (CNR1; ligand displacement, radioligand; cell membranes): 250 nM

CCCCCc1ccccc1C/C=C\C/C=C\C/C=C\CCCC(=O)N[C@H](C)CO
EC50 (CNR1; β-arrestin recruitment, agonist): 3440 nM

O=C(O)Cn1c(=O)n(Cc2ccc(Br)cc2F)c(=O)c2ccc(Cl)cc21
Kd (Fatty acid-binding protein, intestinal (Homo sapiens, UniProt P12104, T55A); ligand displacement, fluorescence): 2680 nM

CCCCC/C=C\[C@H](C)/C=C\C/C=C\Cc1ccccc1CCCC(=O)N[C@H](C)CO
EC50 (CNR1; β-arrestin recruitment, agonist): 1960 nM

O=c1cc(CSc2ccc(N=Cc3ccc(F)cc3)cc2)occ1O
IC50 (PPO3 (Agaricus bisporus, UniProt C7FF04); enzyme activity, inhibitor, absorbance): 53500 nM

C[C@@H](O)[C@@H]1NC(=O)CNC(=O)[C@H](Cc2c[nH]cn2)NC(=O)[C@H](Cc2c[nH]c3ccccc23)NC(=O)[C@H](CC(N)=O)NC(=O)CNC(=O)C[C@@H](C(=O)N[C@@H](Cc2c[nH]c3ccccc23)C(=O)N[C@@H](Cc2ccccc2)C(=O)N[C@@H](Cc2ccccc2)C(=O)N[C@@H](CC(N)=O)C(=O)N[C@@H](Cc2ccc(O)cc2)C(=O)N[C@@H](Cc2ccc(O)cc2)C(=O)N[C@@H](Cc2c[nH]c3ccccc23)C(=O)O)NC(=O)[C@@H]2CCCN2C(=O)[C@H](CO)NC1=O
IC50 (Endothelin-1 receptor (EDNRA, Homo sapiens, UniProt P25101); ligand displacement, radioligand; cell membranes): > 10000 nM

CC(C)(NC(=O)c1nn(CCCCCF)c2ccccc12)c1cccc(C(N)=O)c1
Ki (CNR1; ligand displacement, radioligand; cell membranes): 68 nM

CCCCC/C=C\C/C=C\C/C=C\Cc1ccccc1CCCC(=O)N[C@H](C)CO
EC50 (CNR1; β-arrestin recruitment, agonist): 607 nM

CC(C)[C@H](CN1CCc2ccccc2C1)NC(=O)Cc1c[nH]c2ccccc12
Ki (Oprm1; ligand displacement, radioligand): 420 nM

CCCCC1CNC2CCc3ccc(OC)cc3C12 (racemic)
Ki (Sigma non-opioid intracellular receptor 1 (SIGMAR1, Homo sapiens, UniProt Q99720); ligand displacement, radioligand): 0.81 nM
